Data set [1] relates to DU-145. In words: Metabolic stability in human DU145 cells assessed as sodium ((2R,3S,4R,5R)-5-(4-amino-7H-pyrrolo[2,3-d]pyrimidin-7-yl)-3,4-dihydroxytetrahydrofuran-2-yl)methyl hydrogentriphosphate-NTP formation per million of cells at 10 uM after 6 hrs by LC/MS/MS analysis. The settings on record: du-145, 6 h. It is filed as ADME, cell-based. The gist of the method: (§1)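 Du145 seeded at 60% confluence in MEM/10% FBS; next day exposed to 10 μM compound for 6 or 24 h. Cells trypsinized, extracted in 70% MeOH, dried, resuspended in 1 mM ammonium phosphate pH 8.5. Nucleoside, NMP and NTP quantified by ion-pairing (dimethylhexylamine) LC/MS/MS against untreated-cell-extract standard curves; pmol per million cells.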

In data set [2] the test system is DU-145. The data set can be described thus: Metabolic stability in human DU145 cells assessed as sodium ((2R,3S,4R,5R)-5-(4-amino-7H-pyrrolo[2,3-d]pyrimidin-7-yl)-3,4-dihydroxytetrahydrofuran-2-yl)methyl hydrogenphosphate-NMP formation per million of cells at 10 uM after 24 hrs by LC/MS/MS analysis. It counts as ADME, cell-based. Conditions: du-145, 24 h. The method, boiled down: as §1

For data set [3], the system named is DU-145. In words: Metabolic stability in human DU145 cells assessed as sodium ((2R,3S,4R,5R)-5-(4-amino-7H-pyrrolo[2,3-d]pyrimidin-7-yl)-3,4-dihydroxytetrahydrofuran-2-yl)methyl hydrogentriphosphate-NTP formation per million of cells at 10 uM after 24 hrs by LC/MS/MS analysis. It is filed as ADME, cell-based. The settings on record: du-145, 24 h. The method, boiled down: as §1

The subject of data set [4] is PC-3. The data set can be described thus: Cytostatic activity against human PC3 cells after 5 days by SRB assay. It counts as functional. Conditions: PC-3, 120 h. The method, boiled down:
(§2)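 Cells seeded per line density, overnight at 37 °C; day-zero plate TCA-fixed. 5-fold serial dilutions added, 5-day incubation; TCA fixation, 0.057% SRB in 1% acetic acid 30 min, dye dissolved in 10 mM Tris pH 10.5, A500. Growth relative to day-zero and untreated; GIC50 from sigmoidal dose–response fit; mean of two independent experiments.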

For data set [5], the system named is HCT-116. In words: Cytostatic activity against human HCT116 cells after 5 days by SRB assay. It is filed as functional. Conditions: HCT-116, 120 h. The gist of the method: as §2
Data set [6] relates to HCT-15. The data set can be described thus: Cytostatic activity against human HCT15 cells after 5 days by SRB assay. It counts as functional. Conditions: HCT-15, 120 h. The method, boiled down: as §2
A general note: The SRB assay estimates cell density from bound dye.

Data set [7] in a line: Cytostatic activity against human Hs578 cells after 5 days by SRB assay. It is filed as functional. Conditions: Hs578, 120 h. The method, boiled down: as §2
Data set [8] concerns K562. In words: Cytotoxicity against human paclitaxel resistant K562 cells after 3 days by MTT assay. It counts as functional, cell-based. Conditions: K562, 72 h. For orientation: Formazan colour is commonly taken as a measure of viable cells.
Data set [9] deals with BV-173. The data set can be described thus: Cytotoxicity against human BV173 cells after 3 days by MTT assay. It is filed as functional, cell-based. The settings on record: BV-173, 72 h.
In data set [10] the test system is BT-549. In words: Cytotoxicity against human BT549 cells after 3 days by MTT assay. Conditions: BT-549, 72 h. It is filed as functional, cell-based.
Data set [11] has as its system MDA-MB-231. The data set can be described thus: Cytotoxicity against human MDA-MB-231 cells after 3 days by MTT assay. It is filed as functional, cell-based. Conditions: MDA-MB-231, 72 h.
In data set [12] the test system is HCT-116. In words: Cytotoxicity against human HCT116 cells after 3 days by MTT assay. It counts as functional, cell-based. The settings on record: HCT-116, 72 h.
Data set [13] has as its system PC-3. The data set can be described thus: Cytotoxicity against human PC3 cells after 3 days by MTT assay. It counts as functional, cell-based. The settings on record: PC-3, 72 h.
Data set [14] relates to LNCaP. In words: Cytotoxicity against human LNCAP cells after 3 days by MTT assay. It counts as functional, cell-based. Conditions: 72 h.
Data set [15] is described as follows: Cytotoxicity against human NCI-H146 cells after 3 days by MTT assay. It is filed as functional, cell-based. Conditions: NCI-H146, 72 h.
In data set [16] the test system is HeLa. In words: Cytotoxicity against human HeLa cells after 3 days by MTT assay. It is filed as functional, cell-based. The settings on record: 72 h.
Data set [17] concerns SK-MEL-2. The data set can be described thus: Cytotoxicity against human SK-MEL-2 cells after 3 days by MTT assay. It counts as functional, cell-based. Conditions: SK-MEL-2, 72 h.
Data set [18] deals with CCRF-CEM. In words: Induction of apoptosis in human CCRF-CEM cells at 5 time GI50 after 4 to 8 hrs using propidium iodide staining by flow cytometry. It counts as functional, cell-based. The gist of the method: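 CCRF-CEM at 5 × 10^5 cells/ml in RPMI 1640/10% FCS, 37 °C, exposed to 1× or 5× GIC50; vehicle controls in parallel. Ethanol-fixed, RNase-treated, propidium iodide stained, flow cytometry; apoptosis taken as % sub-G1 particles (logarithmic mode).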
(A flow cytometer gives signals particle by particle.)

A short description of data set [19]: Antitumor activity against mouse P388D1 cells xenografted in DBA/2 mouse assessed as increase of lifespan at 75 mg/kg, ip qd administered as 2 cycles on day 1 to 3 and day 8 to 10. It counts as functional. Conditions: route intraperitoneal. The method, boiled down:
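P388D1 mouse leukemia cells, grown in RPMI with 10% FBS, were implanted ip at 10^5 cells per mouse on day 0 into female DBA/2 mice (18–22 g, SPF) and randomized 10 per group. Dosing was once daily ip in 50% PEG400/deionized water (pH 7.0) on days 1–3 and 8–10, with vehicle for controls. Deaths were recorded daily, and MST and %ILS were calculated.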

This note sets out measurements from ChEMBL document CHEMBL1811802, “Synthesis and significant cytostatic activity of 7-hetaryl-7-deazaadenosines” (J Med Chem, 2011).

The source made the active and inactive calls. No cut-off for these calls is given here.

A word on the GI50: it is the concentration that inhibits growth by half. Usually IC50 stands for the concentration that inhibits the measured activity by half. The low end stands for inhibition by little substance, the high end for a need for much substance.

As to `Nc1ncnc2c1c(-c1cccs1)cn2[C@@H]1O[C@H](CO)[C@@H](O)[C@H]1O`, the Stability in data set [1] is 0.53 pmol; in [2], 64 pmol; in data set [3], 1.96 pmol. For the same molecule, the GI50 in [4] was determined as 1620 nM; in data set [5] it was 2.6 nM; in data set [6], 11 nM; in data set [7], 12 nM. The IC50 in data set [8] was 47 nM; in data set [9], 105 nM; in data set [10], 119 nM; in data set [11], 26 nM; in [12], 60 nM; in [13] it was 8730 nM. In addition, the IC50 in data set [14] is 18 nM; in [15], greater than 10000 nM; in data set [16], 33 nM; in [17] it was 1980 nM. The outcome in [18] was Active. Besides, the Activity in [19] was determined as 29%.
